Shown are actives, neighbours in structure and some others; about 2.5% of the full set was active somewhere.
MC4R ag barr – MC4R agonists recruiting beta-arrestin, primary screen, cell-based, luminescence, agonist arm of biased-ligand search | U2OS MC4R beta-arrestin complementation; percent of melanotan II response, DMSO zero | activation, % at 8.9 µM | hit rate 0.98% among 360,000 | AID 540308, 2011;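 active = activation above a per-plate cutoff, the mean activation of sample wells on that plate plus 3 SD, cut at about 8% in these data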
Target sequence (P32245 whole entry, looked up): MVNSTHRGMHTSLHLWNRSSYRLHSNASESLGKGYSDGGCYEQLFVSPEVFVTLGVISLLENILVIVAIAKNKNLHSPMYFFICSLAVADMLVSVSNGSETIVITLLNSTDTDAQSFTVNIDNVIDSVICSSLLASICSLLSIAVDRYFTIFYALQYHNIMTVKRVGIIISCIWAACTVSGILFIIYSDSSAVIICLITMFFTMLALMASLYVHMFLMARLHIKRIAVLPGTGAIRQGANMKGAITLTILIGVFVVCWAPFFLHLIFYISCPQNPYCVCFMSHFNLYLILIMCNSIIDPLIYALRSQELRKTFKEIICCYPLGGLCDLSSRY
NALP1 yeast inh – NALP1 inflammasome inhibitors in reconstituted yeast, colorimetric, S. cerevisiae, triplicate retest; inhibition, % at 10 µM; hit rate 0.61% among 280,000; AID 2071, 2009; S. cerevisiae NALP1/ASC/caspase-1 growth, X-gal OD620, 72 h; in the data active = inhibition mostly above about 24%, no sharp cut-off; inactive = mostly below about 32%
MC4R antag cAMP – MC4R antagonists of cAMP signaling, primary screen, cell-based, TR-FRET, antagonist arm of biased-ligand search; hit rate 0.48% among 360,000; MC4R-expressing cells, MTII-stimulated cAMP, LANCE TR-FRET; inhibition, % at 6.5 µM; Melanocortin receptor 4 (Homo sapiens), P32245;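 active = inhibition above its plate's cutoff, the mean of tested wells on that plate plus 3 SD, cut at about 29% in these data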;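 note: 0% = Melanotan II alone and 100% = Melanotan II plus saturating MCL0020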
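Material – human MC4R-expressing U2OS cells · Repeats – no replicates · Detection – TR-FRET with Eu-cAMP and labeled anti-cAMP, 671 nm · Times – compound 30 min, challenge 1 h, detection 1 h · Compound – single nominal compound dose of 6.5 µM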
A1 inh – caspase 3/7 activation in MEF A1-2A-BIM cells, primary screen, A1 inhibitor project, cell-based, luminescence, HTS. Caspase-Glo 3/7 luminescence, 3 h; percent of clofoctol response, vehicle zero. caspase activation, % (concentration not given with the values). hit rate 0.066% among 330,000. AID 2462, 2010;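 active = over half of replicate activation scores above 10%, or exactly half above 10 with the replicate mean above 10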
Tb MetRS inh – T. brucei MetRS inhibitors, primary screen, biochemical, luminescence; AID 624268, 2012; inhibition, % at 11.9 µM; purified T. brucei MetRS, ATP depletion, Kinase-Glo luminescence; hit rate 0.4% among 360,000;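 active = inhibition above a per-plate cutoff of the control wells' mean inhibition plus 3 SD, cut at about 5.5% in these data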;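 note: 0% = DMSO wells median and 100% = median of wells with control inhibitor compound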
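Test system: purified T. brucei MetRS enzyme. Also added: ATP, methionine and E. coli bulk tRNA substrates. Compound: 11.9 µM single point. Schedule: 15 min enzyme-compound preincubation, 2 h reaction, 10 min detection, 25 °C. Signal: luciferase luminescence of residual ATP, Kinase-Glo. Evaluation: percent inhibition versus plate control medians. Controls: DMSO wells, low control.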
NALP3 yeast inh – NALP3 inflammasome inhibitors in reconstituted yeast, primary screen, luminescence, uHTS. inhibition, % at 10 µM. hit rate 0.39% among 330,000. Yeast reconstituted NLRP3/ASC/caspase-1, beta-gal luminescence, 24 h;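 active = inhibition of 50% or more; inactive = inhibition below 50%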;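 note: plate controls were induced DMSO wells for no effect and uninduced yeast grown without galactose for full effect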
MC4R barr ag – MC4R beta-arrestin agonists, retest, confirmation, cell-based, luminescence, U2OS; AID 602192, 2012; activation, % at 8.9 µM; U2OS MC4R beta-arrestin recruitment; scaled DMSO 0%, Melanotan II 100%; hit rate 31% among 2,400; shares compounds with MC4R ag barr;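 active = mean activation across replicates above the hit cutoff set in the earlier primary screen, cut at about 8% in these data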
MOR-DOR barr ag – agonists of MOR-DOR heterodimerization, counter-screen for MC4R biased agonist project, cell-based, luminescence; shares compounds with MC4R ag barr; U2OS PathHunter beta-arrestin, beta-gal luminescence; percent of deltorphin B response, DMSO zero; activation, % at 9.2 µM; hit rate 5.8% among 2,400;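 active = mean activation across replicates exceeds the hit threshold derived in the earlier primary screen, cut at about 18% in these data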;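 note: 100% = deltorphin B at 0.9 µM final and 0% = DMSO alone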
An asterisk follows results filed as active; / = no result given.

SMILES	MC4R ag barr	NALP1 yeast inh	MC4R antag cAMP	A1 inh	Tb MetRS inh	NALP3 yeast inh	MC4R barr ag	MOR-DOR barr ag
Cc1occc1-c1nnc(SCC(=O)Nc2nc(C(C)(C)C)cs2)o1	12*	23	21	1	0	24	4	6
CCN1CC(C)(C)N(C(=O)c2ccccc2)CC1(C)C	-3	/	2	/	0	/	/	/
Cc1ccc(S(=O)(=O)Nc2ccc(Nc3ccccc3)cc2)cc1	9.7*	22	9	0	0	20	1	9
COc1ccc(C2c3[nH]c4ccccc4c3C[C@H]3C(=O)N(C)CC(=O)N23)cc1OC (stereo partly drawn)	-1	1	22	0	-1	-9	/	/
CC(=O)c1cccc(S(=O)(=O)N2CCC(C(=O)O)CC2)c1	4	-17	-9	0	-1	10	/	/
NC(=O)CC(NC(=O)Cc1ccc(Br)cc1)c1ccc(NC2CCCCCCC2)c([N+](=O)[O-])c1 (stereo not drawn)	11*	/	8	/	0	/	6	1
Cc1cc(OCc2cc(C(=O)NC3CCC3)no2)cc(C)c1Cl	11*	23	3	-1	0	41	0	4
O=C(COC(=O)c1cc(-c2ccccc2)nc2ccccc12)Nc1ccc2c(c1)OCO2	16*	24	-4	-1	-2	2	5	6
CC(C)(C)c1ccccc1NC(=O)Nc1nc(C(N)Cc2ccc(F)cc2)cs1 (stereo not drawn)	11*	/	7	/	-1	/	8	13
O=S(=O)(c1ccc2c(c1)OCCO2)N1CCC(c2nc3ccccc3[nH]2)CC1	1	4	12	0	-1	7	/	/
Cc1ccc(Oc2nnc(-c3ccccc3)cc2C#N)cc1	27*	-12	6	0	0	-4	5	9
O=C1CC(SC(=Nc2ccccc2)Nc2ccccc2)C(=O)N1c1ccc(Cl)c(Cl)c1 (stereo not drawn)	9.7*	20	5	0	0	0	4	5
COc1ccc(-c2ccc(C#N)c(SCC(=O)NCc3ccco3)n2)cc1OC	16*	/	-4	0	0	-12	-1	7
O=C(NC1CCCC1)C(c1ccco1)N1CCN(c2c(Cl)cncc2Cl)CC1 (stereo not drawn)	/	/	/	/	0	/	/	/
COc1cccc(/C=N/Nc2nnc3c(n2)[nH]c2ccccc23)c1OC	11*	/	17	-1	0	19	-2	2
COc1ccc(C(=O)Nc2ccccc2-c2nnn(CC(N)=O)n2)cc1	1	/	4	/	-1	/	/	/
O=C(Cc1coc2ccc3ccccc3c12)NCc1ccccc1	-3	12	7	0	0	18	/	/
O=C(CSc1nc(-c2ccco2)cc(C(F)(F)F)n1)Nc1ccc2c(c1)CCC2	3	12	-10	0	-2	6	/	/
COCCn1c(C)nnc1SCC(=O)NNC(=O)c1ccc(Br)cc1	-1	14	11	/	0	13	/	/
COc1cc(/C=C/C(=O)/C=C(O)/C=C/c2ccc(O)c(OC)c2)ccc1O	12*	/	8	0	0	/	12*	6
O=C1Nc2c(c(=O)[nH]c(=O)n2-c2ccccc2)C(C(F)(F)F)(C(F)(F)F)N1	0	11	3	1	0	15	/	/
COc1cccc(Nc2nc(C(N)Cc3ccc(Cl)cc3)cs2)n1 (stereo not drawn)	15*	/	-6	/	0	/	8.4*	9
CN(C)S(=O)(=O)c1ccc(N=Cc2c(C(F)(F)F)[nH][nH]c2=O)cc1	0	0	-2	1	-1	-9	/	/
O=C(Nc1cccc(-c2nc3cccnc3s2)c1)C1c2ccccc2Oc2ccccc21	10*	32	2	/	0	-7	3	8
CC(=O)N/C(=C\c1ccccc1)C(=O)OCCCOC(=O)/C(=C/c1ccccc1)NC(C)=O	-3	9	0	1	0	10	/	/
SMILES	MC4R ag barr	NALP1 yeast inh	MC4R antag cAMP	A1 inh	Tb MetRS inh	NALP3 yeast inh	MC4R barr ag	MOR-DOR barr ag
COc1ccc(OC)c(-c2cc(C(=O)NCc3ccc(Cl)cc3)no2)c1	10*	1	24	1	0	-2	1	2
O=C(COc1ccc2c(c1)CCC2)NCc1ccc(Cl)cc1	12*	28	8	0	2	39	4	7
CCOC(Cn1c(SCC(=O)Nc2cc(C)on2)nc2ccccc2c1=O)OCC	-2	25	1	-1	-1	0	/	/
CC(=O)c1nn(-c2ccc(Cl)cc2)cc1C(=O)c1ccccc1	18*	/	1	2	0	15	4	16
COCCCNC(=O)c1c(NC(=O)C2COc3ccccc3O2)sc2c1CCCC2 (stereo not drawn)	11*	-3	5	-2	1	16	1	3
CCC(=O)NC(Cc1ccccc1)c1nc2ccccc2[nH]1 (stereo not drawn)	-1	11	6	1	-1	6	/	/
O=C(Cn1nnc(-c2ccccc2Cl)n1)N/N=C/c1ccc(-c2cccc(Cl)c2)o1	11*	23	-11	0	-1	11	8.9*	3
CCCCN1C(=O)C(CC(=O)NCCc2ccccn2)CC(C(=O)N(C(C)C)C(C)C)=C1C (stereo not drawn)	-2	/	-3	/	-2	/	/	/
CC(=O)NCc1ccc(-c2csc(-c3cccs3)n2)cc1	3	-4	13	-7	0	0	/	/
CCCCOC(=O)Nc1nnc(/C=C/c2ccc(OC)cc2)s1	21*	43	5	0	0	15	7	7
CCN(C(=O)COC(=O)c1ccc2c(c1)OCO2)c1c(N)n(Cc2ccccc2)c(=O)[nH]c1=O	0	/	13	/	0	5	/	/
CCN1CCC(O)(/C=C/c2ccc(C(C)C)cc2)C(C(=O)/C=C/c2ccc(C(C)C)cc2)C1 (stereo not drawn)	12*	/	4	/	0	/	17*	14
Nc1nnc(SCC(=O)NC2CCCCCC2)s1	0	/	6	2	-1	15	/	/
COc1ccccc1S(=O)(=O)N(C)C[C@@H]1Oc2ncc(-c3ccc(C)cc3)cc2C(=O)N([C@H](C)CO)C[C@@H]1C	1	/	1	/	-1	/	/	/
O=C1NC[C@H](CCCCN2CCN(CCc3ccccc3)C(=O)C2=O)N(Cc2ccccc2)C1=O	/	/	/	/	0	/	/	/
O=C1COc2ccc(C(=O)COC(=O)Cc3ccc(Cl)cc3)cc2N1	0	-7	17	0	0	9	/	/
CN(c1ccccc1)S(=O)(=O)c1cccc(C(=O)OCC(=O)NCc2ccccc2)c1	1	/	14	0	0	15	/	/
